Screening data deposited in PubChem BioAssay by The Scripps Research Institute Molecular Screening Center.
VIM-2 inh = blocks Pseudomonas aeruginosa VIM-2 metallo-beta-lactamase | actives 0.89% (n = 290,000) | purified VIM-2, nitrocefin hydrolysis, epi-absorbance fluorescence | inhibition, % at 5.6 µM;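 active = inhibition above the mean of all tested compounds plus 3 SD, cutoff set per screening run, cut at about 7.5% in these data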;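 also: red hydrolysis product quenches plate fluorescence so inhibitors raise well fluorescence; 0% = enzyme with DMSO and 100% = DMSO without enzyme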
core dimer inh = blocks dimerization of HCV core protein. TR-FRET GST/Flag-core106 dimerization, 1536-well. inhibition, % at 5 µM. actives 0.33% (n = 300,000). AID 1899;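 active = inhibition above the mean of all tested compounds plus 3 SD, set per screening campaign, cut at about 45% in these data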
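Assay system – GST-tagged and Flag-tagged HCV core protein residues 1-106 · Quantity – core106 proteins, GST 13.5 nM and Flag 17 nM · Benchmarks – unlabelled core106 and no-GST-core106 wells · Read-out basis – percent inhibition of core106 dimerization signal · Detection – time-resolved FRET, ex 340 nm, em 617 and 671 nm · Schedule – 4 h at 22.5 °C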
FID counter = fluorescent intercalator displacement, NS3 helicase counter-screen | DNA fluorescent intercalator displacement, fluorescence | inhibition, % at 7.9 µM | actives 0.17% (n = 290,000) | AID 1845; in the data active = inhibition above about 37%;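 also: 0% = vehicle and 100% = reference compound; higher means more ethidium bromide displaced from hairpin DNA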
IMP-1 inh-1 = inhibitors of Pseudomonas aeruginosa IMP-1 metallo-beta-lactamase; inhibition, % at 5.6 µM; purified IMP-1, nitrocefin hydrolysis, epi-absorbance fluorescence; actives 0.45% (n = 290,000); AID 1556;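 active = inhibition above the mean plus 3 SD of all compounds in the same screening run, cut at about 4.5% in these data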;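 also: 0% = IMP-1 with DMSO and 100% = DMSO wells lacking enzyme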
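system = purified recombinant IMP-1 beta-lactamase | amount = 0.2 nM IMP-1, as dispensed | medium = HEPES buffer pH 7.1 with ZnSO4 and Brij 35 | times = 25 °C, 15 min preincubation, 25 min reaction | detection = plate fluorescence quenching by hydrolysis product, ex 480/em 530 nm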
IMP-1 inh-2 = blocks IMP-1 metallo-beta-lactamase in VIM-2 selectivity screen; purified IMP-1, nitrocefin hydrolysis, epi-absorbance fluorescence; shares compounds with VIM-2 inh; 1,300 tested, under 10 active; inhibition, % at 5.6 µM; call rule not given here;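 also: 0% = enzyme with vehicle and 100% = vehicle without enzyme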
VIM-2 FRET inh = inhibits VIM-2 in FRET assay to exclude epi-absorbance artifacts; inhibition, % at 5.6 µM; purified VIM-2, CCF2 FRET substrate hydrolysis; shares compounds with VIM-2 inh; actives 23% (n = 1,300);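 active = inhibition above the mean of all tested compounds plus 3 SD, cut at about 19% in these data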;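 also: 0% = VIM-2 plus DMSO and 100% = no enzyme wells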
TEM-1 inh = TEM-1 inhibition, counter-screen for VIM-2 inhibitors. actives 3% (n = 1,300). shares compounds with VIM-2 inh. inhibition, % at 5.6 µM. AID 1866. Purified TEM-1, nitrocefin hydrolysis, epi-absorbance fluorescence;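 active = inhibition above that campaign's mean inhibition plus 3 SD, cut at about 0.46% in these data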;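 also: 0% = TEM-1 with DMSO and 100% = TEM-1 with 100 µM potassium clavulanate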
Target sequence (P62593 whole entry, looked up): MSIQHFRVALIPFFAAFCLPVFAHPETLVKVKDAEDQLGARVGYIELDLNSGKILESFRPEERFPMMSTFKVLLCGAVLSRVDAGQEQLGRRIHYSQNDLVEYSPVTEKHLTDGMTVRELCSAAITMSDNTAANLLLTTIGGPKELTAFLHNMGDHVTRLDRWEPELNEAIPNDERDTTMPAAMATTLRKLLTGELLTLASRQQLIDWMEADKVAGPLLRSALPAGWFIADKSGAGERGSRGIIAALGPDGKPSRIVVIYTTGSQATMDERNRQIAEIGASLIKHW
VIM-2 inh conf = confirmation of P. aeruginosa VIM-2 metallo-beta-lactamase inhibitors | actives 96% (n = 1,300) | AID 2187 | inhibition, % at 5.6 µM | purified VIM-2, nitrocefin hydrolysis, epi-absorbance | shares compounds with VIM-2 inh;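 active = inhibition of the VIM-2 beta-lactamase enzyme above about 11% from the earlier first-round screen, limit read from the data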;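 also: 0% = VIM-2 with DMSO and 100% = buffer wells without enzyme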
The depositor's hits bear a star; . = not tested or not shown. Rows were chosen to be rich in hits. Some 1.6% of all compounds tested hit in one or more screens of this group.

SMILES | VIM-2 inh | core dimer inh | FID counter | IMP-1 inh-1 | IMP-1 inh-2 | VIM-2 FRET inh | TEM-1 inh | VIM-2 inh conf
O=Cc1c(NCc2ccc(Cl)cc2)c2ccccc2[nH]c1=O | 14* | -3 | -23 | -4 | -3 | 38* | -6 | 24*
CCN1CCN(CCCNC(=O)c2cc3c(=O)oc4ccc(C)cc4c3s2)CC1 | 13* | 3 | 22 | 0 | -4 | 0 | -11 | 19*
CN(C)CCNC(=O)c1csc(Nc2cccc3ccccc23)n1 | 13* | -24 | 31 | -2 | -2 | -1 | -3 | 22*
COc1ccc(S(=O)(=O)n2nc(OC(=O)c3cccs3)cc2NC(=O)c2cccs2)cc1 | 74* | 2 | -27 | -1 | -3 | 37* | 5.7* | 16*
Cc1cccn2c(=O)c3cc(C(=O)NCC4CCCO4)c(=N)n(CC4CCCO4)c3nc12 (configuration not stated) | 1 | -4 | -5 | -2 | . | . | . | .
Cc1ccc(-c2nn3nnnc3c3ccccc23)cc1C | 0 | -5 | 0 | 0 | . | . | . | .
COc1ccccc1C(=O)NNC(=O)c1ccccc1Br | -3 | 4 | -6 | -2 | . | . | . | .
O=C(CC1(O)C(=O)N(Cc2cccc3ccccc23)c2ccccc21)c1cccnc1 (configuration not stated) | -3 | 2 | -13 | -3 | . | . | . | .
CC1CCCC(C)N1C(=O)CSc1nnc(NC(=O)c2cccs2)s1 (configuration not stated) | 20* | 0 | -22 | -2 | -4 | 52* | -6 | 37*
Cn1c(C(=O)NCCCN2CCN(c3ccccc3F)CC2)cc2c(=O)n(C)c3ccccc3c21 | 15* | -2 | 8 | -1 | -3 | -3 | -6 | 25*
COc1ccc2[nH]c(C(=O)O)c(CCN3C(=O)c4ccc(C(=O)O)cc4C3=O)c2c1 | 71* | -7 | -2 | -1 | -3 | 84* | -5 | 75*
Cc1cccn2c(=O)c3cc(C(=O)NCc4ccc(F)cc4)c(=N)n(CC4CCCO4)c3nc12 (configuration not stated) | 3 | 5 | -1 | -2 | . | . | . | .
Cc1cc(C)n2nc(/C(C#N)=C/c3ccccn3)c(C#N)c2n1 | 45* | -11 | -12 | 0 | -3 | -28 | -8 | 7.7*
CC1CCN(CCCNC(=O)c2cc3c(=O)n(C)c4ccccc4c3n2C)CC1 | 21* | 3 | 17 | -3 | -2 | 2 | -7 | 31*
O=C(Nc1ccc2nc(-c3cccnc3)[nH]c2c1)c1ccccc1F | 49* | -5 | -5 | -1 | -1 | 0 | -1 | 4
CCCCN(CC)CCCNC(=O)c1cc2c(=O)n(C)c3ccccc3c2n1C | 25* | -1 | 27 | -4 | -3 | -1 | -6 | 30*
CCN(CC)CCCNC(=O)C1CCN(c2ncnc3c2sc2cccc(F)c23)CC1 | 27* | 0 | 20 | 2 | -1 | 10 | -6 | 39*
Cc1cccc(Nc2c3c(nc4ccccc24)CCC3)c1 | 7 | 0 | 5 | -4 | . | . | . | .
CC(C)c1nnc(NC(=O)C2CCN(c3nc4ccccc4s3)CC2)s1 | -3 | 6 | 1 | -2 | . | . | . | .
Cc1cc(=O)oc2cc(OCC(=O)NCCCN3CCOCC3)c(Cl)cc12 | 0 | 4 | 4 | -2 | . | . | . | .
Cc1ccc(NC(=O)CSc2nc3ccccc3nc2N2CCOCC2)cc1 | -3 | -1 | -38 | -1 | . | . | . | .
COCCCNC(=O)c1cc2c(=O)n3cccc(C)c3nc2n(C(C)C)c1=N | 13* | 4 | 9 | -4 | 0 | -79 | 1.1* | 28*
CN1CCN(c2ccc(NC(=S)NC(=O)/C=C/c3ccco3)cc2)CC1 | 50* | -12 | 13 | 1 | 0 | -3 | -2 | 67*
COc1ccc(-n2c(SCC(=O)NCC3CCCO3)nc3n[nH]c(C)c3c2=N)cc1 (configuration not stated) | -5 | 0 | -21 | -3 | . | . | . | .
N/C(=N\c1nc2c(c(=O)[nH]1)CCCC2)Nc1ccccc1 | -2 | 0 | -5 | -3 | . | . | . | .
SMILES | VIM-2 inh | core dimer inh | FID counter | IMP-1 inh-1 | IMP-1 inh-2 | VIM-2 FRET inh | TEM-1 inh | VIM-2 inh conf
COCc1nnc(NC(=O)CSc2ccc(C)cc2)s1 | 0 | -3 | -7 | 0 | . | . | . | .
Nn1c(C2CCC2)nc2ccccc2c1=O | 0 | 11 | 1 | -5 | . | . | . | .
CCCOc1ccccc1C(=O)Nc1ccc(S(=O)(=O)N2CCN(C)CC2)cc1 | 51* | -2 | 10 | -1 | -2 | -1 | -7 | 65*
O=C(CCCOc1ccc(Cl)cc1Cl)Nc1ccccc1C(=O)O | -1 | 8 | -18 | -3 | . | . | . | .
COC/C=C/C1=CC2=CC(=O)C(C)(OC(=O)C3CCCC3)C(=O)C2=CO1 (configuration not stated) | . | 7 | . | . | . | . | . | .
CC1CC(C)CN(CCCNC(=O)C2CCN(c3ncnc4c3sc3cccc(F)c34)CC2)C1 (configuration not stated) | 25* | 6 | 10 | -1 | 0 | 3 | -6 | 36*
Cc1sc2ncnc(Oc3ccc(-n4ccnc4)cc3)c2c1C | 74* | 6 | -22 | -2 | -2 | -7 | -5 | 85*
Cc1c(OCC(=O)NCCCN2CCOCC2)ccc2c(-c3ccccc3)cc(=O)oc12 | 1 | -4 | 14 | -2 | . | . | . | .
Cn1c(C(=O)NCCN2CCCCCC2)cc2c(=O)n(C)c3ccccc3c21 | 19* | 2 | 8 | -1 | 0 | 7 | -7 | 29*
CC(C)(C)OC(=O)N[C@@H](Cc1c[nH]c2ccccc12)c1nnc(SCC(N)=O)o1 | -2 | 0 | -17 | -3 | . | . | . | .
O=C(Cn1c2ccccc2c2nc3n(c(=O)c21)CCCS3)Nc1ccccc1 | 1 | 7 | -9 | 0 | . | . | . | .
COc1c2ccoc2c(OC[C@@H](O)C(C)(C)O)c2oc(=O)ccc12 | -2 | -13 | -6 | -3 | . | . | . | .
COc1cnc(-c2ccccn2)nc1Oc1ccccc1Cl | 17* | -3 | -14 | -2 | -4 | -26 | -4 | 46*
COc1ccc(CC(=O)Nc2cccc(-c3ccc4nnc(C)n4n3)c2)cc1 | 4 | 3 | -8 | -3 | . | . | . | .
Cc1c(Cl)cccc1-c1ccc(/C=N/n2cnnc2)o1 | 32* | 9 | -10 | 0 | -4 | -5 | -7 | 53*
CC1(C)CC(=O)CC(C)(C)N1OC(=O)c1ccco1 | -3 | 0 | 0 | -3 | . | . | . | .
Cc1cc(=O)oc2c(C)c(OC(C)C(=O)NCCCn3ccnc3)ccc12 (configuration not stated) | 16* | 1 | 2 | -3 | -3 | -4 | -7 | 31*
Cc1nc(Nc2ccncc2)c2oc3ccccc3c2n1 | 45* | 0 | 17 | 0 | -3 | -2 | -6 | 57*
